# High-throughput results: PubChem, several laboratories
# Many of the other results were omitted from the sample, so hits are more common in it than they were.
# S1P3 antagonist – S1P3 receptor antagonists, primary screen, cell-based; Sphingosine 1-phosphate receptor 3 (Homo sapiens), Q99500; CHO S1P3 NFAT-BLA reporter, FRET fluorescence, antagonist mode; inhibition, % at 4.98 µM; 0.27% of 170,000 active; AID 485, 2006;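 active means inhibition above the plate cutoff, the mean inhibition of test wells on that plate plus 3 SD, cut at about 28% in these data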;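 further: cells challenged with S1P at its EC80 of 0.8 µM; blue over green emission ratio from cleaved BLA substrate after 4 h stimulation; 0% = S1P-stimulated wells and 100% = unstimulated DMSO-only wells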
# S1P4 ag – S1P4 receptor agonists, primary screen, cell-based | activation, % at 4.98 µM | 0.35% of 220,000 active | S1P4-expressing cell line, agonist reporter assay | AID 1509, 2009; in the data active means activation above about 11%;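 further: 0% = DMSO vehicle and 100% = reference agonist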
# Target sequence (O95977 whole entry, looked up): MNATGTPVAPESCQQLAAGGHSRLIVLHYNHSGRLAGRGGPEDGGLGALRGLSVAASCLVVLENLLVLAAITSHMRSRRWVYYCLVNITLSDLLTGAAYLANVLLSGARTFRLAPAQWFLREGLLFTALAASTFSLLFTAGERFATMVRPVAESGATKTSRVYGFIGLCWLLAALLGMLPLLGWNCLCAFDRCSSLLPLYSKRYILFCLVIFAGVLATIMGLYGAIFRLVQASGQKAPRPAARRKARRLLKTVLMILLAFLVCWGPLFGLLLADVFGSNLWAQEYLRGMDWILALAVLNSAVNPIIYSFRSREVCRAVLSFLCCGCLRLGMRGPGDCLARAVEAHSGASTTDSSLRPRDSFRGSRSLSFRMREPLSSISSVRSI
# MDM2 E3 inh – MDM2-luciferase reporter signal enhancers, primary screen, MDM2 E3 ligase inhibitor project, cell-based, luminescence, 1536-well; E3 ubiquitin-protein ligase Mdm2 (Homo sapiens), Q00987; cell-based MDM2 ubiquitination luciferase reporter, 2 h; 0 = plate control, 100 = twice control, blank-subtracted; signal enhancement, % at 5 µM; 0.11% of 210,000 active; AID 1230, 2008;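 active means signal enhancement of 30% or more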;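 further: luminescence tracks abundance of the self-degrading MDM2-luciferase fusion protein; higher signal means inhibition of MDM2 E3 ligase activity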
#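 Buffer or medium: Cells held in DMEM | Assay system: Stable mammalian line carrying autodegrading MDM2–luciferase fusion reporter | Quantity: 2000 cells/well | Times: 4 h settle plus 2 h compound, 37 °C | Doses: One concentration, 5 µM, with 0.2% DMSO | Technique: Luminescence with SteadyLite reagent, 15 min at room temperature | Benchmarks: Plate controls and plate blanks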
# L major viab – Leishmania major promastigote growth inhibition, primary screen; Leishmania major promastigotes, resazurin fluorescence viability; inhibition, % at 10 µM; AID 1063, 2008; 9% of 200,000 active; in the data active means inhibition above about 50%;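 further: promastigotes grown with compound for 44 hours at 28 °C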
# S1P4 antagonist – S1P4 receptor antagonists, primary screen, cell-based; 0.26% of 220,000 active; Sphingosine 1-phosphate receptor 4 (Homo sapiens), O95977; AID 1510, 2009; inhibition, % at 4.98 µM; S1P4-expressing cells, antagonist mode, reporter read-out; in the data active means inhibition above about 29%;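 further: 0% = wells stimulated with agonist and 100% = vehicle wells without agonist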
# Lmaj promast 1uM – Leishmania major promastigote growth inhibition, confirmation, 1 µM repeat of primary hits. 13% of 1,100 active. AID 1258, 2008. shares compounds with L major viab. L. major promastigote growth, resazurin fluorescence, 48 h. inhibition, % at 1 µM;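 active means inhibition above about 50% in both repeat tests, limit read from the data; inconclusive means one repeat under the set limit, the other over it; inactive means both repeats under the set limit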
# Active calls of the source: *; ? = inconclusive; / = no result given.
SMILES,S1P3 antagonist,S1P4 ag,MDM2 E3 inh,L major viab,S1P4 antagonist,Lmaj promast 1uM
Cc1cc(C(c2nnnn2Cc2ccccc2)N2CCOCC2)c(C)n1-c1ccc2c(c1)OCO2 (configuration not stated),14,0,-11,61*,16,-6
Cc1ccccc1N1C(S)=C(C#N)C(=O)NC12CCCCC2,-2,-1,-16,51*,-7,-20
CN1CCN2c3ccccc3Cc3ccccc3C2C1 (configuration not stated),6,-2,/,54*,-16,-22
CCOC(=O)c1c(NC(=O)CSc2nnc(-c3ccncc3)n2Cc2ccco2)sc(C(C)=O)c1C,/,-1,/,-2,-13,/
CC(C)(C)c1ccc(-c2ncccc2O)cc1,8,0,-2,100*,-6,83*
COc1ccc(CSc2nnnn2-c2ccccc2)cc1,/,0,-8,100*,-8,-22
CCCc1[nH]nc2c1C(c1cccnc1)C(C#N)=C(N)O2 (configuration not stated),-81,1,-11,2,-2,/
O=C(O)/C=C/C(=O)NC1CCS(=O)(=O)C1 (configuration not stated),0,1,0,61*,-19,-13
O=[N+]([O-])c1ccc(Nc2nc(N/N=C/c3cccc(F)c3)nc(N3CCCC3)n2)cc1,-11,4,-20,36,1,/
O=C1CC(c2ccccc2Br)c2cc3c(cc2N1)CCC3 (configuration not stated),15,1,-10,100*,-9,88*
Cc1csc(NC(=O)CSc2nnc(-c3ccc(S(=O)(=O)N4CCCC4)cc3)o2)n1,2,0,-18,99*,12,-3
CC(C)N=C(NS(=O)(=O)c1ccccc1)C(Cl)(Cl)Cl,-2,1,-20,85*,-21,?
Fc1ccc(-n2c(-c3ccc4ccccc4n3)n[nH]c2=S)cc1Cl,-10,-1,-14,5,-3,/
CCOC(=O)c1cc(-c2ccccc2)sc1NC(=O)COC(=O)c1cccc(S(N)(=O)=O)c1,9,1,-12,28,-3,/
COC(=O)c1ccc(-c2noc(CN(C)CC3CCCCO3)n2)cc1 (configuration not stated),8,2,-7,-3,-3,/
O=C(COC(=O)CCc1ccccc1)Nc1ncc(Cl)cc1Cl,/,-3,-30,-6,-11,/
Cc1cc2nnc(SCC(=O)OC(C)C)n2c2ccccc12,/,0,-4,0,-13,/
O=C(NC(Cc1c[nH]c2ccccc12)C(=O)Nc1ccc(OC(F)(F)F)cc1)c1cccs1 (configuration not stated),-14,3,4,16,-16,/
Cc1ccc(N2CC(C)Cn3c2nc2c3c(=O)n(CC(=O)OCc3ccccc3)c(=O)n2C)cc1C (configuration not stated),-19,2,-31,59*,0,15
Cc1ccc(N=C(NOCc2ccc(Cl)cc2Cl)c2nonc2N)c(C)c1,/,3,2,98*,-7,20
Cc1ccc(C(C[N+](=O)[O-])n2nc(C)cc2C)cc1 (configuration not stated),/,-1,3,100*,-3,36
O=c1[nH]cc([N+](=O)[O-])cc1Br,0,1,-16,61*,13,-5
O=C1c2ccccc2-c2onc3ccc(Oc4ccccc4)c1c23,/,2,20,100*,-13,-13
CC1(C)Cc2ccccc2C(NNC(=O)c2ccccn2)=N1,/,1,-21,98*,-10,-7
COc1ccc([C@@H]2Sc3cc(OC)ccc3N(CCN(C(C)C)C(C)C)C(=O)[C@H]2OC(C)=O)cc1,/,0,/,74*,-15,-5
SMILES,S1P3 antagonist,S1P4 ag,MDM2 E3 inh,L major viab,S1P4 antagonist,Lmaj promast 1uM
COC(=O)c1cccc(Cn2c(Cl)c(/C=N/Nc3ccccc3C)sc2=O)c1,-12,0,0,58*,3,64*
Cc1cc(-c2ccc(N3CCOCC3)cc2)nc2ccccc12,3,-2,-17,46,-7,/
CN(C)S(=O)(=O)c1ccc(N2CCCC2)c(C(=O)NCc2ccc(Cl)cc2)c1,/,1,-8,4,-7,/
Cc1ccccc1NC(=O)N1C2CCCC1CC(NC(=O)C1CC1)C2 (configuration not stated),-26,6,-19,4,-10,/
Cc1ccc(S(=O)(=O)N2CCN(CC(=O)N/N=C/C=C/c3ccccc3)CC2)cc1,2,0,/,2,-5,/
CCOC(=O)N1CCC(NC(=O)c2cccc3c2C(=O)N(Cc2cccnc2)C3)CC1,-22,0,-18,-7,-26,/
Cc1cc(=O)[nH]c(N/N=C/c2c[nH]c3ccccc23)n1,-2,0,-12,/,14,/
Cc1ccc(CNC(=O)c2cn(C3CCCCC3)c(=O)c3c2c2ccccc2n3C)o1,/,1,-2,53*,-1,-20
COc1ccc(C2C3C(=O)N(Cc4ccccc4)C(=O)C3ON2c2ccccc2)c(OC)c1OC (configuration not stated),-10,-1,-14,74*,-8,-10
O=C(Cn1c(=O)oc2cc(S(=O)(=O)N3CCCCCC3)ccc21)NC1CCCCC1,-14,/,5,-11,/,/
Nc1ccn(Cc2ccc(F)cc2)n1,-18,-1,-6,8,-2,/
COc1ccc(Cl)cc1C(=O)CSc1nc(N)cc(N)n1,3,1,-15,9,0,/
Cc1ccc(-c2nc(CSCC(=O)NCCN3CCN(Cc4ccccc4)CC3)c(C)o2)cc1,-3,0,-23,52*,1,-26
CCc1nc2ccccc2n1CC1CC1(Cl)Cl (configuration not stated),-10,1,-12,13,10,/
COc1cc(C(=O)NC(=S)Nc2ccc3c(c2)C(=O)N(C)C3=O)cc(OC)c1OC,3,0,-1,4,-10,/
COc1cc2c(cc1OC)C(c1ccc(-c3ccccc3Cl)o1)=NCC2,/,2,-49,68*,22,3
O=C(CSc1nc2scc(-c3ccccc3)c2c(=O)[nH]1)NC1CCCCC1,4,-1,-9,55*,12,3
COc1cccc(C2CC(C(F)(F)F)n3nc(C(=O)Nc4c(C)n(C)n(-c5ccccc5)c4=O)cc3N2)c1 (configuration not stated),-16,0,-12,-10,3,/
Cc1ccc2nc(-c3ccco3)c(Nc3ccccc3)n2c1,-10,1,-13,4,3,/
Cc1nc2ccccn2c(=O)c1CCN1CCC(C(=O)c2ccc(F)cc2)CC1,-10,81*,/,97*,-1,7
